Measurements pooled from the literature.
Protocols differ between the studies behind these lines.
Cell line: PC-3
Read-out: cell growth or viability

| SMILES | test | conditions | IC50 |
| --- | --- | --- | --- |
| CCN(CC)C/C=N/NC(=O)Nc1cc2c(Nc3ccc(F)c(Cl)c3)ncnc2cc1OC | MTT | 72 h | 4400 nM |
| COc1cc(Nc2nc(CNCc3ccccc3)cc3c(-c4ccccc4)n[nH]c23)cc(OC)c1OC | MTS | 48 h | 4300 nM |
| CNC(=O)c1cc(Oc2ccc(NC(=O)Nc3ccc(Cl)c(C(F)(F)F)c3)cc2)ccn1 | MTT | 72 h | 3600 nM |
| Cc1cc(C)cc(COc2cc3c(cc2OCc2cc(C)cc(C)c2)[C@H]2C[C@](O)(Cc4cn(Cc5ccc(-c6ccccc6)cc5)nn4)C[C@H](C)N2CC3)c1 | MTT |  | 206 nM |
| CN(C)C/C=N/NC(=O)Nc1cc2c(Nc3ccc(F)c(Cl)c3)ncnc2cc1O[C@H]1CCOC1 | MTT | 72 h | 6510 nM |
| COc1ccc2c(c1OC)C(=O)O[C@@H]2[C@H]1c2c(c(Br)c3c(c2OC)OCO3)CCN1C | MTT | 48 h | 182000 nM |
| CN1CCN(C/C=N/NC(=O)Nc2cc3c(Nc4ccc(F)c(Cl)c4)ncnc3cc2O[C@H]2CCOC2)CC1 | MTT | 72 h | 1830 nM |
| Cc1cc(C)cc(COc2cc3c(cc2OCc2cc(C)cc(C)c2)[C@H]2C[C@](O)(Cc4cn(CC5CC5)nn4)C[C@H](C)N2CC3)c1 | MTT |  | 302 nM |
| Cc1c(OCC(F)(F)F)ccnc1COc1ccc(NC(=O)Nc2ccc(Cl)c(C(F)(F)F)c2)cc1 | MTT | 72 h | 54200 nM |
| Cc1ccc(C(=O)O)c(NC(=O)c2ccc(N)cc2)c1 | MTT |  | > 120000 nM |
| COc1c(C)cnc(COc2ccc(NC(=O)Nc3ccc(F)cc3)cc2)c1C | MTT | 72 h | 43300 nM |
| CC(C)c1cc(-c2n[nH]c(=O)n2-c2ccc3c(ccn3C)c2)c(O)cc1O | imaging | 24 h | 138 nM |
| COc1cc2ncnc(Nc3ccc(F)c(Cl)c3)c2cc1NC(=O)N/N=C/c1cccn1CCCN(C)C | MTT | 72 h | 30 nM |
| Cc1ccc(Cn2cc(C[C@@]3(O)C[C@@H]4c5cc(OCc6cc(C)cc(C)c6)c(OCc6cc(C)cc(C)c6)cc5CCN4[C@@H](C)C3)nn2)cc1 | MTT |  | 375 nM |
| Cc1c(OCC(F)(F)F)ccnc1COc1ccc(NC(=O)Nc2cc(F)cc(F)c2)cc1 | MTT | 72 h | > 100000 nM |
| Cc1cc(C)cc(COc2cc3c(cc2OCc2cc(C)cc(C)c2)[C@H]2C[C@](O)(Cc4cn(Cc5ccc(O)cc5)nn4)C[C@H](C)N2CC3)c1 | MTT |  | 790 nM |
| CCN(CC)CCn1cccc1/C=N/NC(=O)Nc1cc2c(Nc3ccc(F)c(Cl)c3)ncnc2cc1OC | MTT | 72 h | 1050 nM |
| COCCCOc1ccnc(COc2ccc(NC(=O)Nc3cc(F)cc(F)c3)cc2)c1C | MTT | 72 h | > 100000 nM |
| COc1cc2ncnc(Nc3ccc(F)c(Cl)c3)c2cc1NC(=O)N/N=C/CN(C)C | MTT | 72 h | 2780 nM |
| C=CC(=O)Nc1ccc(Cn2cc(C[C@@]3(O)C[C@@H]4c5cc(OCc6cc(C)cc(C)c6)c(OCc6cc(C)cc(C)c6)cc5CCN4[C@@H](C)C3)nn2)cc1 | MTT |  | 161 nM |
